The text below walks through data of ChEMBL document CHEMBL3608272, “Design, synthesis and anticancer properties of novel oxa/azaspiro[4,5]trienones as potent apoptosis inducers through mitochondrial disruption” (2015).

In general, GI50 refers to the concentration at which growth is held to half of that of the control.

Common to all, as to format: functional
The subject of one assay is A549. In words: Anti-proliferative activity against human A549 cells incubated for 48 hrs by SRB assay. The settings on record: A549, 48 h.
The next assay deals with DU-145. Briefly: Anti-proliferative activity against human DU145 cells incubated for 48 hrs by SRB assay. The settings on record: DU-145, 48 h. The essentials: (§1)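 SRB assay. Cells in DMEM with 10% FBS were seeded and grown 24 h at 37 °C in CO2. Compounds were diluted from a 10 mM DMSO stock to 1, 5 and 10 µM, with DMSO at most 0.1%, and exposed 48 h. Cells were fixed with 10% TCA for 60 min at 4 °C and stained 20 min at room temperature with 0.4% SRB in 1% acetic acid. Dye was eluted with 10 mM trizma base and absorbance read at 540 nm. Run in triplicate; GI50 given as mean ± SD of three determinations.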
Background: Sulforhodamine B stains cellular protein and so reports cell mass.

The subject of the next assay is MCF7. Briefly: Anti-proliferative activity against human MCF7 cells incubated for 48 hrs by SRB assay. The settings on record: MCF7, 48 h. The essentials: as §1
A further assay concerns HepG2. Briefly: Anti-proliferative activity against human HepG2 cells incubated for 48 hrs by SRB assay. The settings on record: HepG2, 48 h. The essentials: as §1

The structures appear in SMILES notation.

As for `CC/C(=C(\c1ccccc1)c1ccc(OCCN(C)C)cc1)c1ccccc1` [TAMOXIFEN], the results for the GI50 in the assay on A549, in the assay with DU-145 and in the assay with MCF7 were 24.4 µM, 19.3 µM and 8 µM, respectively.

With `CN1C(=O)C(c2cccc3ccccc23)=C(c2ccccc2)C12C=CC(=O)C=C2`, the GI50 with A549 amounted to 17.3 µM; in the assay on DU-145, 6.3 µM; with MCF7, 2.4 µM; in the assay with HepG2, 6.12 µM.

Turning to `CN1C(=O)C(c2ccc(C=O)s2)=C(c2ccccc2)C12C=CC(=O)C=C2`, the GI50 was 16.6 µM in the assay on A549, 8.2 µM in the assay with DU-145, 3.6 µM in the assay on MCF7 and 13.9 µM in the assay with HepG2.

As for `COC(=O)/C=C/C1=C(c2ccccc2)C2(C=CC(=O)C=C2)OC1=O`, the GI50 with A549 stood at 7.8 µM; with DU-145 it was 4.3 µM; with MCF7, 1.2 µM; in the assay on HepG2, 6.3 µM.

As to `CN1C(=O)C(c2ccccc2)=C(c2ccccc2)C12C=CC(=O)C=C2`, the GI50 in the assay on A549 amounted to 22.5 µM; with DU-145, 15.5 µM; in the assay with MCF7, 8.2 µM; in the assay on HepG2, 9.2 µM.

As for `COc1cccc2c1C(=O)c1c(O)c3c(c(O)c1C2=O)C[C@@](O)(C(=O)CO)C[C@@H]3O[C@H]1C[C@H](N)[C@H](O)[C@H](C)O1` [DOXORUBICIN], the GI50 in the assay on A549 amounted to 1.9 µM; in the assay on DU-145, 0.95 µM; with MCF7, 1.6 µM; in the assay with HepG2 it was 1.4 µM.

Regarding `CN1C(=O)C(c2ccc(C=O)cc2)=C(c2ccccc2)C12C=CC(=O)C=C2`, the GI50 in the assay with A549 came to 36.2 µM; with DU-145 it was 18.2 µM; in the assay with MCF7, 11.1 µM; with HepG2 it was 12.7 µM.

On to `CN1C(=O)C(c2ccoc2)=C(c2ccccc2)C12C=CC(=O)C=C2`, for which the GI50 stood at 126 µM in the assay on A549, 91.2 µM with DU-145, 52.7 µM in the assay with MCF7 and 62.8 µM in the assay on HepG2.

For `O=C1C=CC2(C=C1)OC(=O)C(c1ccc(O)cc1)=C2c1ccccc1`, the 50% growth inhibitory concentration (GI50) with A549 stood at 6.2 µM; with DU-145, 2.7 µM; with MCF7, 3.4 µM; with HepG2, 3.5 µM.

As for `CN1C(=O)C(c2ccc(C(F)(F)F)cc2)=C(c2ccccc2)C12C=CC(=O)C=C2`, the GI50 is 30.3 µM with A549, 17.6 µM in the assay with DU-145, 8.1 µM in the assay on MCF7 and 13.7 µM in the assay with HepG2.

As for `CN1C(=O)C(c2ccc(CO)cc2)=C(c2ccccc2)C12C=CC(=O)C=C2`, the GI50 was 13.6 µM with A549, 11.5 µM with DU-145, 7.6 µM in the assay on MCF7 and 7.7 µM with HepG2.

Regarding `COc1ccc(C2=C(c3ccccc3)C3(C=CC(=O)C=C3)N(C)C2=O)cc1`, the GI50 in the assay with A549 was 98 µM; in the assay on DU-145, 55.7 µM; in the assay on MCF7, 45.4 µM; in the assay on HepG2, 61.7 µM.

For `Cc1ccc(C2=C(c3ccccc3)C3(C=CC(=O)C=C3)N(C)C2=O)cc1Cl`, the 50% growth inhibitory concentration (GI50) in the assay with A549 came to 21.1 µM; with DU-145, 12.1 µM; in the assay with MCF7, 7.4 µM; in the assay on HepG2 it was 10.4 µM.

As for `O=Cc1ccc(C2=C(c3ccccc3)C3(C=CC(=O)C=C3)OC2=O)s1`, the GI50 in the assay with A549 was found to be 4.6 µM; in the assay on DU-145, 4 µM; in the assay with MCF7, 3.4 µM; in the assay on HepG2 it was 2.6 µM.

In the case of `O=C1C=CC2(C=C1)OC(=O)C(c1ccc(C(=O)O)cc1)=C2c1ccccc1`, the 50% growth inhibitory concentration (GI50) in the assay on A549 worked out at 6.3 µM; in the assay with DU-145, 4.8 µM; with MCF7 it was 3.5 µM; in the assay on HepG2, 6.3 µM.

In the case of `CN1C(=O)C(c2cc3ccccc3s2)=C(c2ccccc2)C12C=CC(=O)C=C2`, the GI50 turned out to be 18.8 µM in the assay with A549, 9 µM with DU-145, 4.2 µM in the assay with MCF7 and 7.2 µM with HepG2.

In the case of `CN1C(=O)C(c2ccc(C#N)cc2)=C(c2ccccc2)C12C=CC(=O)C=C2`, the GI50 in the assay with A549 is 25.4 µM; with DU-145, 11.6 µM; with MCF7, 13.6 µM; with HepG2, 16.6 µM.

On to `COc1ccc(C2=C(c3ccccc3)C3(C=CC(=O)C=C3)N(C)C2=O)c(OC)c1`, for which the GI50 stood at 101 µM with A549, 62.7 µM with DU-145, 71.7 µM in the assay with MCF7 and 69.1 µM with HepG2.

Turning to `CSc1ccc(C2=C(c3ccccc3)C3(C=CC(=O)C=C3)N(C)C2=O)cc1`, the GI50 in the assay with A549 came to 50.4 µM; in the assay on DU-145 it was 26.4 µM; in the assay on MCF7 it was 15.8 µM; with HepG2 it was 18.7 µM.

Turning to `CN1C(=O)C(c2cccc(Cl)c2Cl)=C(c2ccccc2)C12C=CC(=O)C=C2`, the 50% growth inhibitory concentration (GI50) came to 27.6 µM in the assay on A549, 14 µM in the assay on DU-145, 9.9 µM with MCF7 and 10.5 µM with HepG2.

Consider `O=C1C=CC2(C=C1)OC(=O)C(c1ccc(CO)cc1)=C2c1ccccc1`, for which the concentration for 50% growth inhibition (GI50) in the assay with A549 turned out to be 8.1 µM; in the assay with DU-145 it was 2.4 µM; with MCF7, 1.7 µM; with HepG2, 3.3 µM.

For the molecule `CN1C(=O)C(c2ccc3c(c2)OCO3)=C(c2ccccc2)C12C=CC(=O)C=C2`, the GI50 is 30.2 µM in the assay on A549, 16.3 µM with DU-145, 6.7 µM with MCF7 and 19.6 µM with HepG2.

`COc1ccc(C2=C(c3ccccc3)C3(C=CC(=O)C=C3)OC2=O)cc1`: the GI50 stood at 7.3 µM in the assay on A549, 4.1 µM in the assay with DU-145, 1.8 µM with MCF7 and 3.4 µM in the assay on HepG2.
